The list is not random: actives were taken first. Their share in the collection is about 4.8%.
HSF1 activator = increases HSF-1 driven luciferase reporter signal; hit rate 1.7% among 300,000; NIH3T3-HGL HSF-1 luciferase reporter, MG132, 8 h; 100% = twice DMSO control signal; activation, % at 9 µM; AID 504408;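 active means mean replicate activation of at least 50% with a set share of replicates each reaching 50%; inconclusive means only one of those two conditions met; inactive means mean below 50% and too few replicates reaching it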;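 further: 0% = median of the neutral control wells and 100% = twice that signal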
Jurkat NFkB inh = lowers PMA/ionomycin-induced NF-kB signal in Jurkat cells | PMA/ionomycin-induced NF-kB luciferase reporter, luminescence | inhibition, % at 4 µM | hit rate 0.53% among 330,000; in the data active means inhibition above about 50%
GPR7 antag = human neuropeptides B/W receptor 1 antagonism; P48145; GPR7-expressing cells, fluorescence antagonist assay; inhibition, % at 4.4 µM; hit rate 1.1% among 290,000; AID 1861; in the data active means inhibition above about 16%, passing the limit was not always enough;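 further: cells stimulated with the agonist NPW; 0% = agonist with vehicle and 100% = vehicle without agonist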
Target sequence (P48145 whole entry, looked up): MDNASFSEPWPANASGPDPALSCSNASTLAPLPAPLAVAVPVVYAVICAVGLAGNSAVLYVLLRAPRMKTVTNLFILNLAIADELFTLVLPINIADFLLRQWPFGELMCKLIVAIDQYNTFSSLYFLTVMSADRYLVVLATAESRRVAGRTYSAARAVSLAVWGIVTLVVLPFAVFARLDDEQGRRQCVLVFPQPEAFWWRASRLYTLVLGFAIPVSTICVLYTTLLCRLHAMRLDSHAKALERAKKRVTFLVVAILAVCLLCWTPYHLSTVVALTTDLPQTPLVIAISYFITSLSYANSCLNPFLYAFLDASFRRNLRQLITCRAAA
697 NFkB inh = lowers PMA/ionomycin-induced NF-kB signal in 697 B cells | AID 435022 | inhibition, % at 4 µM | 697 B-cell NF-kB luciferase reporter, 16 h | hit rate 0.33% among 330,000; in the data active means inhibition above about 35%
HSF1 inhib = HSF1 inhibition; NIH3T3-HGL HSE-luciferase, MG132-induced, luminescence 8 h; hits give low values; activity change, negative = inhibition, % at 7.5 µM (by protocol); hit rate 0.77% among 300,000;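 active means more than half of replicate wells show activity change below -50%, luminescence cut by over half; inconclusive means some wells, but at most half, below -50%; inactive means no replicate well below -50%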;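 further: luciferase reports HSF-1 transcriptional activity via heat shock element; 0% = median of DMSO wells and -100% = zero luminescence signal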
T cruzi repl = blocks replication of Trypanosoma cruzi. T. cruzi beta-gal in NIH3T3, luminescence, 90 h. hit rate 1.4% among 300,000. inhibition, % (concentration not given with the values);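 active means mean inhibition across valid replicates above about 55%, limit read from the data; inconclusive means mean below that limit but half or more replicates reach it; inactive means mean below it, under half of replicates reach it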;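 further: signal also drops with host cell toxicity which is not excluded here; 0% = plate median of DMSO wells and 100% = zero luminescence signal; higher percent means less beta-gal luminescence so fewer parasites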
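Read-out: Parasite load inhibition, % | Test system: Mouse NIH/3T3 fibroblasts infected with β-gal-expressing T. cruzi Tulahuen C4 | Amount: 5,000 cells/well | Medium: DMEM, 2% fetal bovine serum | Signal: GalScreen β-gal luminescence, detergent lysis, 60 min | Timing: 3 h attach, ≥90 h co-culture | Also added: Tulahuen C4 trypomastigotes, 5000/well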
Starred values were filed as active, the others as inactive; ? = inconclusive; / = not tested or not shown.

SMILES	HSF1 activator	Jurkat NFkB inh	GPR7 antag	697 NFkB inh	HSF1 inhib	T cruzi repl
COc1ccc(-c2ccc([C@H]3[C@H]4C=CC[C@@H](C)[C@@H]4C(=O)N3Cc3ccccc3)c(F)c2)cc1	8	15	/	10	1	39
Cc1ccc(S(=O)(=O)c2ncccc2N)cc1	-3	5	-9	4	-1	-13
Cc1ccccc1NC(=O)C1(NC(=O)c2cccc(N3C(=O)CSC3c3ccccc3)c2)CCCCC1 (stereo not drawn)	9	-4	20*	-8	18	4
CCCCN(CC)c1nc(N)c2c(N)nc(OCC)cc2c1C#N	57*	16	-3	-14	22	38
COc1ccc2nc(-c3cccc(N)c3)[nH]c2c1	12	-113	-12	-91	0	-3
COc1ccc(CN2CCNC(=O)C2CC(=O)NC2CC(C)(C)CC(C)(C)C2)cc1OC (stereo not drawn)	-79	4	-12	-3	-70*	-18
CCC(=O)NNC(=O)CSc1nnc(-c2ccccc2)c(-c2ccccc2)n1	-78	-4	-7	-2	-74*	-14
Cc1ccc(C)c(NC(=O)CCc2nnc3ccc(NCc4ccco4)nn23)c1	-73	1	0	-51	-66*	-1
CCOC(=O)c1c(NC(=S)NC(=O)c2cnn(CC)c2)sc2c1CCC(C)C2 (stereo not drawn)	5	-4	-8	9	14	5
Cc1ccc(CNC(=O)CSc2c3c(nc4cc(Cl)ccc24)CCCC3)o1	65*	13	2	-4	44	-5
N#Cc1ccc(COC(=O)c2ccccn2)cc1	4	5	-20	18	-1	5
O=C(Cc1cccs1)N(CC1CCCO1)C1(C(=O)NC2CCCC2)CCCCC1 (stereo not drawn)	7	-2	37*	13	0	0
COc1ccccc1C1CC(=O)NC(C)=C1C(=O)OC(C)C (stereo not drawn)	15	-10	0	12	6	-16
O=C(CSc1nc2ccccc2c(=O)n1-c1ccc(F)cc1)Nc1ccc(Cl)c(S(=O)(=O)N2CCOCC2)c1	4	2	14	-7	-2	32
CCNc1ccc(Br)cc(C(=O)/C=C/c2ccc(Cl)cc2)c1=O	37	8	5	10	26	-5
C#CC[N+]1(CC#Cc2ccccc2)CCCCC1	82*	-7	-6	4	49	-11
COc1ccc(CN2CCCC(CNC(=O)c3ccc(F)cc3)C2)c(F)c1 (stereo not drawn)	5	-6	0	-2	-3	36
COc1cc(C)nc(NCc2ccccc2)n1	9	-7	-11	0	7	8
O=Cc1c(NCc2cccc(F)c2)c2ccccc2[nH]c1=O	4	14	1	-3	1	-5
CCOC(=O)c1cnc(-n2nc(C)cc2C)nc1NCc1ccccc1	9	-5	4	-3	2	62*
Cc1ccc(C(c2nnnn2C(C)(C)C)N2CCN(C3CCCC3)CC2)cc1 (stereo not drawn)	-4	-32	-5	-45	-5	1
CN(C)c1nc(NCc2ccccc2)nc(SCC(=O)Nc2ccc(Cl)c(Cl)c2)n1	33	4	-14	-2	17	55*
Cc1c(C(=O)Nc2nc3ccccc3[nH]2)oc2ccccc12	68*	-144	-1	-209	31	-6
O=C(c1ccc2ccccc2c1)N1CCN(S(=O)(=O)/C=C/c2ccccc2)CC1	9	-7	5	13	-10	55*
CCCN1C(=O)/C(=C/c2ccc(C)s2)SC1=Nc1ccc(OC)cc1	-11	7	0	17	1	23
SMILES	HSF1 activator	Jurkat NFkB inh	GPR7 antag	697 NFkB inh	HSF1 inhib	T cruzi repl
CC1(NC(=O)C2CCCCC2)CCS(=O)(=O)C1 (stereo not drawn)	-23	14	-10	0	-6	-20
CC1(c2ccc(OC(F)F)cc2)NC(=O)N(CC(=O)NC2CCCCC2)C1=O (stereo not drawn)	-12	-12	7	22	5	17
COc1ccccc1CNC(=O)c1nn(C)c2c1CS(=O)(=O)c1ccccc1-2	-4	3	-8	17	-5	2
Cc1ccc(N(CC(=O)Nc2ccc3c(c2)OCCO3)S(C)(=O)=O)cc1	4	-39	2	-23	3	-12
Cc1nn(-c2ccccc2)c(C)c1NC(=O)COC(=O)c1ccccc1OC(F)F	-9	7	-1	2	-1	-12
Cc1c(C(=O)N2CCN(S(=O)(=O)c3ccc(F)cc3)CC2)oc2ccccc12	11	10	/	14	1	56*
COc1ccc(/C=C/C(=O)NC(=S)Nc2ccc(S(=O)(=O)Nc3cc(OC)ncn3)cc2)cc1	/	/	10	/	/	/
COc1cccc(-c2nn(C)c3sc(C(=O)Nc4ccc5c(c4)OCCO5)cc23)c1	55*	-44	-12	15	34	36
COc1ccc2cc(-c3cccnc3)ncc2c1	/	-129	/	-99	/	/
Cc1cc(C)c(-c2csc(NC(=O)c3cc([N+](=O)[O-])ccc3N3CCOCC3)n2)c(C)c1	2	1	-16	-5	-11	66*
Cc1cc(N)n2ncc(-c3ccc(F)cc3)c2n1	32	-77	9	-74	21	-21
C=CCn1c(COc2ccc(CC)cc2)nnc1SC/C(O)=C(\C#N)c1nc2ccccc2[nH]1	80*	4	-6	-17	33	3
O=C(COc1ccccc1Cl)N1CCc2ccccc21	74*	-106	-3	-98	57	-8
CCC(C)(C)n1nnnc1C(c1cc2cc(C)cc(C)c2[nH]c1=O)N1CCN(C(=O)c2ccco2)CC1 (stereo not drawn)	/	7	-9	-18	/	-39
CCOc1cccc(CN2CCCC(CCC(=O)NCc3ccccc3F)C2)c1O (stereo not drawn)	21	13	-3	13	1	56*
CC(C)c1ccc(-n2c(-c3ccccc3)c[n+]3c2CCc2ccccc2-3)cc1	-25	/	68*	/	-29	67*
CC(=O)N(Cc1cc2c(C)cc(C)cc2[nH]c1=O)C1CCCCC1	31	-16	16	-7	8	7
COc1ccc(C(=O)N/C(=C\c2cccs2)c2nc3ccccc3[nH]2)cc1OC	-70	-10	8	31	-60*	4
O=[N+]([O-])c1ccc(-n2nnnc2-c2ccccc2)c([N+](=O)[O-])c1	231*	/	-3	/	244	62*
CC(=O)N(C(C)=O)c1ncnc2c1c(-c1ccc(Cl)cc1)nn2C(C)(C)C	-3	-10	-10	-61	-7	61*

Screening data as filed in PubChem.
